In the library only some 8.4% were active in any assay of this set; here they are far more common.
PostGolgi yeast – growth inhibition of a yeast mutant, post-Golgi transport screen; post-Golgi transport phenotypic cell assay; actives 0.9% (n = 98,000); inhibition, % at 10 µM;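 also: yeast cells grown in 1536-well plates; yeast grown about 18 h at 30C before absorbance read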
Ecoli tolC – growth inhibitors of E. coli BW25113 tolC mutant; OD615; growth inhibition, % at 10 µM (by protocol); actives 2.2% (n = 65,000);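 active = growth inhibition at or above a cutoff equal to the mean over every tested compound plus 3 SD, cut at about 60% in these data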;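 also: growth measured after 20 h incubation at 37 °C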
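Signal: optical density read at 615 nm; Assay system: E. coli ΔtolC::kan strain BW25113; Times: 20 h incubation with compound, 37 °C; Dosing: 10 µM final, single dose.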
E coli WT exp – blocks growth of wild type E. coli BW25113 | OD600 absorbance | actives 0.15% (n = 98,000) | growth inhibition, % at 100 µM;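 active = growth inhibition above about 50% at one test dose, limit read from the data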;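 also: growth measured after 20 h incubation at 37 °C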
Cav32 inh – inhibitors of human Cav3.2 T-type calcium channel; Cav3.2-expressing cells, Fluo-4 calcium fluorescence FDSS; hits give low values; B-score at 10 µM; actives 4% (n = 100,000); AID 449739;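 active = single-dose well whose peak fluorescence ratio is a statistical outlier from its plate by either plate-standardised score or position-corrected B-score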
PostGolgi ctrl – growth of the yeast control strain, post-Golgi counter-screen | inhibition, % at 10 µM | AID 738 | actives 5% (n = 98,000) | efflux-deficient yeast background strain, growth absorbance A615, 16 h
Active calls of the source: *; nt = not tested or not shown. Rule as the data show it, unless noted: active = inhibition above about 30%; inactive = the rest.

SMILES	PostGolgi yeast	Ecoli tolC	E coli WT exp	Cav32 inh	PostGolgi ctrl
Cc1ccc(NC(=O)Cc2nc(CSc3nnc(-c4ccc5c(c4)OCO5)o3)cs2)cc1	15	14	-11	-5.4*	21
C#CCOCCOCCOCCNc1nc(N2CCN(C(=O)[C@H](CCCCN)n3cc(C(N)CO)nn3)CC2)nc(N2CCN(C(=O)[C@H](CCC(=O)O)n3cc(C(N)Cc4ccc(O)cc4)nn3)CC2)n1 (some centres not stated)	nt	nt	nt	-0.2	nt
C=CCn1c(SCc2c(C(=O)OC)sc(N)c2C(=O)OC)nnc1-c1ccc(Br)cc1	11	nt	3	-4.6*	20
COCCCN1C(=O)c2[nH]nc(-c3ccccc3O)c2C1c1ccc(Cl)cc1 (configuration not stated)	-6	64*	4	-2.9	14
CCc1ccccc1NC(=O)Cn1nnc(-c2cccnc2)n1	12	-1	-8	0.16	-15
O=C(O)Cn1c(SCCOc2ccccc2F)nc2ccccc21	31*	-17	2	-5.3*	-1
CCOC(=O)C(=Cc1ccc(F)cc1)C(=O)OCC	4	nt	4	0.8	9
Cc1ccc(S(=O)(=O)N2CCN(C(=O)C3Cc4ccccc4CN3C(=O)c3ccco3)CC2)cc1 (configuration not stated)	8	-9	0	2.7	3
COC(=O)CC(N)c1ccc(OC)c2ccccc12 (configuration not stated)	9	nt	2	0.68	-1
CCN(CC)CCOC(=O)C1(c2ccc(OC)c(OC)c2)CCCC1	-1	7	2	0.087	50*
CCOc1ccc(NC(=O)N(C2CCCCC2)C(C)c2cccnc2)cc1 (configuration not stated)	63*	nt	2	-0.76	28
COc1ccc(NC(C)=O)cc1NC(=O)CN1CCN(C(=O)c2ccco2)CC1	0	nt	-8	0.94	-7
CCn1c2ccccc2c2cc(NC(C)=O)ccc21	-5	nt	-16	-0.014	13
CC(=O)c1c(O)c(C)c(-c2ccccc2)n(-c2ccccc2)c1=O	1	nt	3	-3.6*	25
CCSc1nc(N2CCOCC2)c2c(c1C#N)CCCC2	8	21	5	-2.1	41*
Cc1ccc(NC(=O)Nc2cccs2)cc1	3	-3	7	-0.59	38*
CNC(=S)N1N=C(c2ccc(Br)cc2)CC1c1ccc(Br)cc1 (configuration not stated)	-11	nt	-8	-6.7*	33*
O=C(Cn1nnc(-c2cccc(C(F)(F)F)c2)n1)NC1CCCC1	8	1	2	-0.97	5
COc1ccc(C(=O)OC(C(=O)c2ccccc2)c2ccccc2)cc1 (configuration not stated)	-1	nt	-21	-3.6	66*
OC(C#Cc1ccccn1)c1cccs1 (configuration not stated)	4	-7	11	0.65	0
O=C(O)C1=C[C@H](c2ccc(F)cc2)C[C@H](OCc2ccc(CO)cc2)O1	nt	nt	nt	0.079	nt
Clc1ccc2nc(SCc3nnc(-c4ccccc4)o3)[nH]c2c1	-8	44	3	nt	24
Cc1ccc(S(=O)(=O)NNc2nc3ccccc3nc2C(F)(F)F)cc1	-1	nt	6	-3.4*	8
CS(=O)c1nc(-c2ccc(Br)cc2)cc(-c2ccccc2)c1C#N (configuration not stated)	-1	95*	-9	-0.48	77*
Cn1c(SCc2ccccn2)nnc1-c1ccncc1	1	-11	4	1.5	1
SMILES	PostGolgi yeast	Ecoli tolC	E coli WT exp	Cav32 inh	PostGolgi ctrl
CC(=O)Nc1sc2c(c1C(c1ccc(Cl)cc1)N1CCOCC1)CCCC2 (configuration not stated)	29	nt	5	nt	31*
COc1ccc(-n2ncc3c(NCc4ccc5c(c4)OCO5)ncnc32)cc1	2	-12	-6	-0.026	5
O=C(c1ccccn1)N1CCN(c2ccc(C(F)(F)F)cn2)CC1	nt	6	nt	0.011	nt
O=C(CSCc1cnn(-c2ccccc2)c1-n1cccc1)NCc1ccc2c(c1)OCO2	-2	51	-25	-7.7*	26
O=C(NC(NC(=S)Nc1ccccc1C(=O)O)C(Cl)(Cl)Cl)c1cccc([N+](=O)[O-])c1 (configuration not stated)	4	nt	8	-1.1	2
O=C(NCC(c1cccnc1)N1CCN(c2ccccc2)CC1)c1ccc2c(c1)OCO2 (configuration not stated)	74*	-5	1	1.1	8
COc1ccc(N2C(=O)[C@@H]3[C@H](C2=O)[C@H]2c4ccccc4C=CN2[C@@H]3C(=O)Nc2ccccc2)cc1	-1	nt	-6	-3.2	-2
Cc1ccc([N+](=O)[O-])cc1N=C(c1cccc(Br)c1)N1CCOCC1	23	nt	-13	-4.1*	34*
O=C(CSc1nc2ccccc2n1Cc1ccccc1)N/N=C/c1ccco1	-2	nt	-6	-4*	6
O/N=C1/CCc2nonc2/C1=N/O	-8	0	52*	-0.0088	2
Cc1ccnc(NC(=O)CCC(=O)N(CC(=O)NC2CCCCC2)c2ccc3c(c2)OCO3)c1	nt	20	nt	-4.5*	nt
Cc1cc(NC(=O)CCC(=O)N(c2ccccc2)C(C(=O)NC2CCCC2)c2cccs2)no1 (configuration not stated)	-7	9	-7	-1.2	15
CCOC(=O)C(C)n1ncn2cccc2c1=O (configuration not stated)	-10	-31	7	0.98	-8
O=C(CCn1c(=O)oc2ccccc21)N1CCN(C(c2ccccc2)c2ccccc2)CC1	5	64*	-13	nt	36*
Cc1c(NC(=O)CCc2ccc(S(=O)(=O)N3CCOCC3)cc2)c(=O)n(-c2ccccc2)n1C	nt	-17	nt	nt	nt
CCN(CC)S(=O)(=O)c1ccc(NC(=O)CCC2CCCCC2)cc1	-4	nt	-6	-4.4*	26
Cc1ccc(C(=O)NCC2(c3ccccc3)CCCC2)cc1	5	nt	0	-3.9*	21
CCN(CC)CCOC(=O)C1(c2ccccc2)CCCC1	4	nt	4	0.36	-6
COc1ccc(-n2c(Cc3cccn3C)nnc2SCC(N)=O)cc1	17	-11	8	-0.28	-3
CCCOC(=O)c1ccc(NC(=O)CCOc2ccccc2)cc1	22	nt	2	-4*	4
CC1=C(C(=O)Nc2ccccc2)C(c2ccco2)C(C#N)=C(SCC(=O)Nc2cccc(C)c2C)N1 (configuration not stated)	-5	31	-18	-5.4*	-1
Cc1onc(-c2ccccc2)c1C(=O)Nc1cccc(OC(C)C)c1	1	40	-1	-0.99	33*
COc1cnc(NS(=O)(=O)c2ccc(N)cc2)nc1	nt	nt	nt	-0.085	nt
Cc1cc(Oc2nnnn2-c2ccccc2)ccc1Cl	4	nt	3	-2.9	15
O=C(c1nn(Cc2ccccc2)c(=O)c2ccccc12)N1CCc2ccccc2C1	-6	nt	-5	-4*	57*
O=C(CNC(=O)Cc1ccccc1)NCC(=O)OCc1ccc(C(=O)c2ccccc2)cc1	-3	nt	7	-2.5	2
COc1cc(COc2ccc3c(C)c(Cc4ccccc4)c(=O)oc3c2)cc(OC)c1OC	-6	nt	-7	nt	16
Cc1cc(C)c(O)c(-c2cc(C(=O)NCc3ccccc3)[nH]n2)c1	-16	nt	-2	-1.1	32*
CCCn1c(N2CCN(CC(=O)c3c(C)n(C)c4ccccc34)CC2)nc2c1c(=O)[nH]c(=O)n2C	-5	19	-4	3.1*	16
CCOC(=O)c1[nH]c(C)c(C(=O)Nc2cc(OC)ccc2OC)c1C	0	-2	-2	nt	0
